# Published values from different studies.
# Protocols differ between the studies behind these lines.
# EGFR T790M: Epidermal growth factor receptor (EGFR, Homo sapiens, UniProt P00533, T790M)
# EGFR L858R/T790M: Epidermal growth factor receptor (EGFR, Homo sapiens, UniProt P00533, L858R/T790M)
# EGFR del746-750: Epidermal growth factor receptor (EGFR, Homo sapiens, UniProt P00533, del746-750)
# EGFR del752-759: Epidermal growth factor receptor (EGFR, Homo sapiens, UniProt P00533, del752-759)
# EGFR: Epidermal growth factor receptor (EGFR, Homo sapiens, UniProt P00533)
# EGFR A750P/del747-749: Epidermal growth factor receptor (EGFR, Homo sapiens, UniProt P00533, A750P/del747-749)
# EGFR G719C: Epidermal growth factor receptor (EGFR, Homo sapiens, UniProt P00533, G719C)
# EGFR L861Q: Epidermal growth factor receptor (EGFR, Homo sapiens, UniProt P00533, L861Q)
# EGFR G719S: Epidermal growth factor receptor (EGFR, Homo sapiens, UniProt P00533, G719S)
# EGFR L858R: Epidermal growth factor receptor (EGFR, Homo sapiens, UniProt P00533, L858R)
Compound,target,effect on,method,concentration,remaining binding [%]
CN(C)c1nccc(-c2cnc3ncccn23)n1,EGFR T790M,binding,,1 µM,58
O=C(c1ccc(Nc2ncc(Cl)c(-c3ccc(Cl)s3)n2)cc1)N1CCC(N2CCCC2)CC1,EGFR L858R/T790M,binding,competition with immobilised ligand,1 µM,49
N[C@H]1CCN(c2nccc(-c3cnn4ncccc34)n2)C1,EGFR del746-750,binding,,1 µM,98
COc1cnc(Nc2cccc(S(N)(=O)=O)c2)nc1N1CCN(c2ccccc2)C(=O)C1,EGFR del752-759,binding,competition with immobilised ligand,1 µM,100
CCN1CCN(Cc2ccc(C(=O)Nc3ccc(C)c(Oc4ccc5c(c4)CC(=O)N5)c3)cc2C(F)(F)F)CC1,EGFR,binding,competition with immobilised ligand,1 µM,100
N#Cc1ccccc1CSc1nnc2c(n1)[nH]c1ccccc12,EGFR,binding,competition with immobilised ligand,10 µM,100
CNC(=O)[C@@H]1CC[C@@H](n2c(-c3ccc4cnccc4c3)nc3ccc(C(=O)NCc4cccc(C(N)=O)c4)cc32)C1,EGFR A750P/del747-749,binding,competition with immobilised ligand,1 µM,100
O=C(c1ccc(Nc2nccc(-c3cc4ccccc4s3)n2)cc1)N1CCC(N2CCCC2)CC1,EGFR del746-750,binding,competition with immobilised ligand,1 µM,100
CN1CCN(c2ccc(Nc3nccc(-c4cccc([N+](=O)[O-])c4)n3)cc2C(F)(F)F)CC1,EGFR del752-759,binding,,10 µM,74
Cc1cnc(Nc2ccc(C(=O)N3CCC(N4CCCC4)CC3)cc2)nc1-c1cc2ccccc2s1,EGFR G719C,binding,competition with immobilised ligand,1 µM,92
O=C(Nc1c[nH]nc1C(=O)NC1CCNCC1)c1cc(F)cc(F)c1,EGFR L861Q,binding,competition with immobilised ligand,1 µM,100
O=C(N1CCS(=O)(=O)CC1)N1C[C@H](c2ccc(OC(F)(F)F)cc2)C[C@H](c2nc(C3CC3)no2)C1,EGFR T790M,cell-free assay,competition with immobilised ligand,1 µM,100
CN(C)c1ncc(F)c(-c2cnn3ncccc23)n1,EGFR G719S,binding,,1 µM,100
CN1CCN(c2ccc(Nc3nccc(-c4ccccc4)n3)cc2C(F)(F)F)CC1,EGFR L858R/T790M,binding,,10 µM,93
O=C(Nc1cccnn1)N1CC(C/C=C/c2cncc(Oc3ccc(C(F)(F)F)cn3)n2)C1,"Epidermal growth factor receptor (EGFR, Homo sapiens, UniProt P00533, del747-750/T751S)",cell-free assay,competition with immobilised ligand,1 µM,100
Nc1ncc2c(n1)-c1c([nH]c3ccc(C#CC4CC4)cc13)CCCC2,EGFR L861Q,binding,competition with immobilised ligand,1 µM,92
O=C(NCCCN1CCOCC1)c1ccc(Nc2ncc(Cl)c(-c3ccc(Cl)s3)n2)cc1,EGFR L861Q,binding,competition with immobilised ligand,1 µM,100
CC(=O)N1CCC(c2ccc(C(=O)NC(=N)N)cc2C(F)(F)F)CC1,EGFR del752-759,cell-free assay,competition with immobilised ligand,1 µM,90
CC1CCCN1c1nccc(-c2cnn3ncccc23)n1 (centres unmarked),EGFR del752-759,binding,,1 µM,100
Cc1c(-c2ccccc2)oc2c(C(=O)OCCN3CCCCC3)cccc2c1=O,EGFR,cell-free assay,competition with immobilised ligand,0.1 µM,100
c1cncc(-c2cccc(Nc3nccc(NC4CCCCC4)n3)c2)c1,EGFR L858R,binding,competition with immobilised ligand,10 µM,58
C[C@@H]1CCN(c2nccc(-c3cnn4ncccc34)n2)C1,EGFR del752-759,binding,,1 µM,88
COc1cnc(Nc2cccc(S(N)(=O)=O)c2)nc1N1CCN(c2ccccc2)CC1,EGFR L858R,binding,competition with immobilised ligand,1 µM,89
Cc1cnn2ncc(-c3ccnc(N(C)C)n3)c2c1,EGFR L858R,binding,,1 µM,100
CS(=O)(=O)NCC[C@H](NC(=O)c1cncc2c1cnn2-c1ccc(F)cc1)c1ccnc(S(C)(=O)=O)c1,EGFR L858R,cell-free assay,competition with immobilised ligand,1 µM,83
O=C(NCC1CCOCC1)c1n[nH]cc1NC(=O)c1c(F)cccc1F,EGFR G719C,binding,competition with immobilised ligand,1 µM,100
COc1ncc2cc3ccccc3nc2c1C#N,EGFR G719C,cell-free assay,competition with immobilised ligand,5 µM,2.1
COc1ccc2c(c1)O[C@H](c1ccc(OC)c(OC)c1)C[C@@H]2NC(=O)C1(c2ccc3c(c2)OC(F)(F)O3)CC1,EGFR L858R,cell-free assay,competition with immobilised ligand,1 µM,100
O=C(c1ccc(Nc2ncc(Cl)c(-c3cc4ccccc4s3)n2)cc1)N1CCC(N2CCCC2)CC1,EGFR A750P/del747-749,binding,competition with immobilised ligand,1 µM,86
C[C@H](NC(=O)c1cnc2n1[C@](C)(Cc1ccc(C#N)cc1)C(=O)N2c1cc(Cl)c(F)c(Cl)c1)C(=O)NC1(c2ccccn2)CC1,EGFR del752-759,cell-free assay,competition with immobilised ligand,1 µM,100
CN(C)c1nccc(-c2cnn3ncccc23)n1,EGFR L861Q,binding,,1 µM,90
C[C@H](c1cccc(C#N)c1)n1cc(Cl)cc(C(N)=O)c1=N,EGFR L858R,cell-free assay,competition with immobilised ligand,1 µM,86
O=C(NCCCN1CCOCC1)c1ccc(Nc2nccc(-c3cc4ccccc4s3)n2)cc1,EGFR G719S,binding,competition with immobilised ligand,1 µM,100
NS(=O)(=O)c1cc(NC(=O)Cc2ccccc2)ccc1Oc1cccc(Cl)c1,EGFR G719S,cell-free assay,competition with immobilised ligand,1 µM,74
CCN(CC)Cc1cc(Nc2ccnc3cc(Cl)ccc23)ccc1O,EGFR,cell-free assay,competition with immobilised ligand,10 µM,91
